Results as given in PMC11771645 (Journal of Clinical Pharmacology, 2024).
“Also recorded” adds a separate entry of the source. Like-named read-outs stand apart in the source and are kept apart here.

Key:
[1] = test system: breast cancer resistance protein (BCRP); settings: clinical doses; cited from earlier work
[2] = Food-effect study; assay type: in vivo, human
[3] = test system: CYP2C19; settings: clinical doses; cited from earlier work
[4] = Phase 2 Friedreich's ataxia study, observed PK; assay type: in vivo; settings: human, plasma, oral, geometric mean; for AUC: AUC0‐8 h
Outline: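 Phase 2 study in patients with Friedreich's ataxia, with repeated oral dosing of the test compound at 200 mg or 400 mg TID. Observed plasma Cmax and AUC0-8 h were summarised as geometric means on Day 1 and Day 91. These observed data served to verify the PBPK model, with simulated exposures judged accurate if within 1.5-fold of observed.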

[5] = test system: CYP3A4; test: In vitro CYP3A4 induction; assay type: in vitro ADME, human
[6] = oral dose, male subjects; cited from earlier work
[7] = test system: CYP3A4; settings: cited from earlier work
[8] = patients with Friedreich's ataxia; cited from earlier work
[9] = test system: CYP1A2; test: In vitro CYP1A2 induction; assay type: in vitro ADME, human
[10] = Unbound fraction in plasma; assay type: in vitro ADME; settings: human
[11] = Clinical PK in healthy volunteer studies; assay type: in vivo, human
[12] = biological target: CYP3A4 (Homo sapiens, UniProt P08684); test: Reaction phenotyping studies; assay type: in vitro ADME
[13] = test system: CYP3A4; settings: cited from earlier work; remark: listed apart in the source
[14] = test system: CYP2C9; settings: clinical doses; cited from earlier work
[15] = 400 mg vatiquinone with 200 mg itraconazole
[16] = Observed, Vatiquinone + Itraconazole (5 days TID, 200 mg)
[17] = in the presence of itraconazole
[18] = 400 mg vatiquinone with 600 mg rifampicin
[19] = Observed, Vatiquinone + Rifampicin (14 days TID, 600 mg)

Sequence of CYP3A4 (Homo sapiens, UniProt P08684) (P08684 whole entry): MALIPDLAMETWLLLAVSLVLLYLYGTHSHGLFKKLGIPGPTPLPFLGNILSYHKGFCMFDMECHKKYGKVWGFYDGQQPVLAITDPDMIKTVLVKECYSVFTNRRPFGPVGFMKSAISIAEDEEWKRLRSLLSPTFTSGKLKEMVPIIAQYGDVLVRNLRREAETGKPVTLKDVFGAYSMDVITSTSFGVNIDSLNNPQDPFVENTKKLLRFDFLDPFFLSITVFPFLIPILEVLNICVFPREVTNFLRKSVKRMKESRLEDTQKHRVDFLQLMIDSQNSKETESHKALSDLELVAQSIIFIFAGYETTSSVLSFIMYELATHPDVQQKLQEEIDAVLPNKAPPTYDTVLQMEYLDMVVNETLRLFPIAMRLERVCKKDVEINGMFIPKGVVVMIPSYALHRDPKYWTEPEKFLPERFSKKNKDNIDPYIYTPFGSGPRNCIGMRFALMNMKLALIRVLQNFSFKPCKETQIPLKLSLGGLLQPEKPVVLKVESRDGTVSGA

AUC, low‐fat meals compared with fasted [2]: 8 fold | CYP3A4 Indmax ([5]; Scaled using rifampicin data): 4.26 | EC50 ([5]; human): 3700 nM | CYP3A4 induction potential ([5]; in vitro data): borderline potential inducer | CYP1A2 Indmax ([9]; In vitro study): 2.61 | CYP1A2 Indmax ([9]; Scaled using omeprazole data): 1.04 | EC50 ([9]; human): 1800 nM | CYP1A2 induction potential ([9]; in vitro data): borderline potential inducer | fraction unbound [10]: 0.022 | ka ([11]; Clinical study): 1.27 h⁻¹ | tlag ([11]; Clinical study): 3.67 h | CL/F (apparent oral clearance) ([11]; healthy volunteer studies, from AUC0-inf in the absence of itraconazole): 94.3 L/h | half-life ([11]; human, in vivo, oral): ~9 h | enzyme mediating vatiquinone metabolism [12]: mainly mediated by CYP3A4
Compound: CC(C)=CCC/C(C)=C/CC/C(C)=C/CC[C@@](C)(O)CCC1=C(C)C(=O)C(C)=C(C)C1=O [Vatiquinone, alpha‐tocotrienol quinone]
effect of vatiquinone on BCRP substrate (rosuvastatin) exposure [1]: did not have a significant impact; also recorded: lack of a clinically relevant effect | effect of vatiquinone on CYP2C19 substrate (omeprazole) exposure [3]: did not have a significant impact; also recorded: lack of a clinically relevant effect | AUC ([4]; 200 mg, 200 mg TID, Day 1, patients with Friedreich's ataxia): 1030 ng·h/mL | AUC ([4]; 200 mg, 200 mg TID, Day 91): 1950 ng·h/mL | Cmax ([4]; 200 mg, 200 mg TID, Day 1): 466 ng/mL | Cmax ([4]; 200 mg, 200 mg TID, Day 91): 689 ng/mL | AUC ([4]; 400 mg, 400 mg TID, Day 1, patients with Friedreich's ataxia): 2430 ng·h/mL | AUC ([4]; 400 mg, 400 mg TID, Day 91): 3490 ng·h/mL | Cmax ([4]; 400 mg, 400 mg TID, Day 1): 1020 ng/mL | Cmax ([4]; 400 mg, 400 mg TID, Day 91): 905 ng/mL | mean cumulative recovery [6]: 92.9% | recovery of unchanged vatiquinone in feces [6]: 6.77 % of dose | increase in vatiquinone AUC0‐inf [7, 15]: ~2.9 fold | increase in vatiquinone Cmax [7, 15]: approximately 3.5 fold | AUC0‐inf, geometric mean [7, 16]: 11,300 h•ng/mL | Cmax, geometric mean [7, 16]: 3430 ng/mL | increase in vatiquinone AUC0‐inf [7, 17]: ~188% | increase in vatiquinone Cmax [7, 17]: approximately 245% | tolerability [8]: well tolerated with no dose‐limiting toxicities | decrease in vatiquinone AUC0‐inf [13, 18]: ~46% | decrease in vatiquinone Cmax [13, 18]: approximately 36% | AUC0‐inf, geometric mean [13, 19]: 1830 ng·h/mL | Cmax, geometric mean [13, 19]: 619 ng/mL | effect of vatiquinone on CYP2C9 substrate (tolbutamide) exposure [14]: did not have a significant impact; also recorded: lack of a clinically relevant effect
